MPTP inh = mitochondrial permeability transition pore inhibitors, primary screen, biochemical, isolated mouse mitochondria, absorbance; Ca2+ swelling absorbance, 30 min; inhibition, % at 10 µM; 360,000 compounds, 1.4% hits; AID 602449, 2012;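 active = inhibition of 50% or more, scaled per plate between neutral and stimulator controls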
GRIN3A LBD mod = binders of NR3A ligand-binding domain, primary screen, biophysical, differential scanning fluorimetry, uHTS. Glutamate receptor ionotropic, NMDA 3A (GRIN3A) ligand-binding domain. NR3A LBD differential scanning fluorimetry, Tm shift; 0% = protein alone, 100% = glycine-bound protein. Tm shift relative to glycine control, % at 25 µM. 340,000 compounds, 2.5% hits. AID 1259313, 2017;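 active = melting temperature shift of at least 10% of the positive control shift, at one fixed dose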
Tb MetRS inh = T. brucei MetRS inhibitors, primary screen, biochemical, luminescence. purified T. brucei MetRS, ATP depletion, Kinase-Glo luminescence. inhibition, % at 11.9 µM. 360,000 compounds, 0.4% hits;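 active = inhibition above a per-plate cutoff of the control wells' mean inhibition plus 3 SD, cut at about 5.5% in these data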
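Test system – parasite MetRS enzyme · Reagent – substrates ATP, L-methionine and bulk Escherichia coli tRNA · Doses – 11.9 µM compound single dose, 0.9% DMSO · Times – 15 min enzyme-compound preincubation, 2 h reaction, 10 min detection, 25 °C · Signal – Kinase-Glo luminescence, ATP depletion format · Controls – DMSO-only wells as low control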
WT yeast gro inh = growth inhibition of WT strain, primary screen, mitochondrial fusion inhibitor project, WT and mutant strains, chemical genetic; inhibition, % at 10 µM; mitochondrial fusion phenotypic screen; 190,000 compounds, 2.1% hits; in the data active = inhibition above about 58%; tested in S. cerevisiae
CHOP inh = inhibitors of CHOP promoter induction, primary screen, cell-based, unfolded protein response, luciferase reporter; CHO-K1 CHOP-promoter luciferase, tunicamycin-induced, 15-18 h; AID 2732, 2010; inhibition, % at 10 µM; 220,000 compounds, 3.8% hits;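 active = compounds that reduced the stress-induced luciferase reporter signal by more than about 70% of percent inhibition, limit read from the data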
EBV gp42 block = Epstein-Barr virus gp42 inhibitors, primary screen, biochemical, uHTS, fluorescence polarization. 220,000 compounds, 0.42% hits. Glycoprotein 42 (Epstein-Barr virus (strain AG876)), Q1HVG2. inhibition, % (tested at 21.74 µM). Fluorescence polarization binding assay, mP read-out. AID 1085, 2008; in the data active = inhibition above about 50%
Target sequence (Q1HVG2 whole entry, looked up): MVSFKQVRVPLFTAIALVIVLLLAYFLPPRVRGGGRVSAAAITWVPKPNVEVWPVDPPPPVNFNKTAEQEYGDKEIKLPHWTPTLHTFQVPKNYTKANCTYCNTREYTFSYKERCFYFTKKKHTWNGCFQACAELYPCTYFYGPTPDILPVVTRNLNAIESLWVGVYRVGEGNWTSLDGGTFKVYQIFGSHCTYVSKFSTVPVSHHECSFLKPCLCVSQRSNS
CHOP confirm = retest of CHOP induction inhibitors, confirmation, cell-based. inhibition, % at 10 µM. 2,100 compounds, 45% hits. shares compounds with CHOP inh. CHO-CHOP promoter luciferase reporter, tunicamycin-induced, luminescence;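 active = mean of three repeat readings of reporter signal inhibition above a set limit, cut at about 70% in these data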
Hits are given with their value. Shown are actives, neighbours in structure and some others; about 6.4% of the full set was active somewhere.

Results for O=C1C(N2CCOCC2)=C(n2nnc3ccccc32)C(=O)c2ccccc21 ?
MPTP inh: inactive; GRIN3A LBD mod: inactive; Tb MetRS inh: inactive; WT yeast gro inh: inactive; EBV gp42 block: inactive; CHOP confirm: 95

Results for COc1ccc(NC(=S)N2CCN(S(=O)(=O)c3ccccc3)CC2)cc1 ?
MPTP inh: inactive; GRIN3A LBD mod: inactive; Tb MetRS inh: inactive

How did Cc1ccc(N=Cc2c(O)n(-c3ccc4c(c3)OCO4)c(=O)c3ccccc23)cc1 do in these assays?
MPTP inh: inactive; GRIN3A LBD mod: inactive; Tb MetRS inh: inactive; WT yeast gro inh: 73; CHOP inh: 102; EBV gp42 block: inactive; CHOP confirm: inactive

How did Cc1nc(NCc2ccc3c(c2)OCO3)c2nnn(Cc3ccccc3)c2n1 do in these assays?
MPTP inh: inactive; GRIN3A LBD mod: inactive; Tb MetRS inh: inactive; WT yeast gro inh: inactive; CHOP inh: 101.1; EBV gp42 block: inactive; CHOP confirm: inactive

How did Cn1c(=O)c2c(nc(N3CCc4ccccc4C3)n2Cc2ccccc2F)n(C)c1=O do in these assays?
MPTP inh: inactive; GRIN3A LBD mod: inactive; Tb MetRS inh: inactive; WT yeast gro inh: inactive; CHOP inh: inactive; EBV gp42 block: inactive

What do the screens show for `CCC(Sc1nc2cc(OC)c(OC)cc2c(=O)n1CCc1ccc(OC)c(OC)c1)C(=O)NCCOC` (stereo not given)?
MPTP inh: inactive; GRIN3A LBD mod: inactive; Tb MetRS inh: inactive; WT yeast gro inh: inactive; CHOP inh: inactive; EBV gp42 block: inactive

What do the screens show for `C=CCn1c(SCC(=O)O)nnc1-c1cccs1`?
MPTP inh: inactive; GRIN3A LBD mod: inactive; Tb MetRS inh: inactive; WT yeast gro inh: inactive; CHOP inh: inactive; EBV gp42 block: inactive

How did C=CCc1cc(C)ccc1OCC(O)CN1CCN(c2ccccc2)CC1 (stereo not given) do in these assays?
MPTP inh: inactive; GRIN3A LBD mod: inactive; Tb MetRS inh: inactive; WT yeast gro inh: inactive; CHOP inh: 106.1; EBV gp42 block: inactive; CHOP confirm: 95.9

How did c1ccc(-c2nnc(OCc3cccnc3)c3ccccc23)cc1 do in these assays?
MPTP inh: inactive; GRIN3A LBD mod: inactive; Tb MetRS inh: inactive; WT yeast gro inh: inactive; CHOP inh: inactive; EBV gp42 block: inactive

What do the screens show for `COCCN(CCOC)c1nc(-c2ccc(C)cc2)nc2ccccc12`?
MPTP inh: inactive; GRIN3A LBD mod: inactive; Tb MetRS inh: inactive

How did COc1cccc(N(C(=O)CS(=O)CC(=O)Nc2ccc(F)cc2)C(C(=O)NC2CCCCC2)c2cccs2)c1 (stereo not given) do in these assays?
MPTP inh: inactive; GRIN3A LBD mod: inactive; Tb MetRS inh: inactive; WT yeast gro inh: inactive; CHOP inh: 99.8; EBV gp42 block: inactive; CHOP confirm: inactive

What do the screens show for `Cc1cccnc1NS(=O)(=O)c1ccccc1`?
MPTP inh: inactive; Tb MetRS inh: inactive

Results for C[C@H](NC(=O)c1nc[nH]c1C(=O)N[C@@H](Cc1ccccc1)C(=O)OC(C)(C)C)C(=O)OC(C)(C)C ?
MPTP inh: inactive; GRIN3A LBD mod: inactive; Tb MetRS inh: inactive; CHOP inh: 97.0; EBV gp42 block: inactive; CHOP confirm: 99.8

How did Cc1ccccc1N1C(=O)c2sc3nc4c(c(=O)n3c2C1=O)CCC4 do in these assays?
MPTP inh: inactive; GRIN3A LBD mod: inactive; Tb MetRS inh: inactive; WT yeast gro inh: inactive; CHOP inh: 106; EBV gp42 block: inactive; CHOP confirm: inactive

How did Cc1cccc(-c2cc3nc(C)cc(=O)n3[nH]2)c1 do in these assays?
MPTP inh: inactive; Tb MetRS inh: inactive

How did O=C1S/C(=C\c2ccccc2)C(=O)N1CC(O)Cn1c2ccccc2c2ccccc21 (stereo not given) do in these assays?
MPTP inh: inactive; GRIN3A LBD mod: inactive; Tb MetRS inh: inactive; WT yeast gro inh: inactive; CHOP inh: inactive; EBV gp42 block: inactive

Results for Cc1ccccc1NC1=C/C(=N\S(=O)(=O)c2cccs2)c2ccccc2C1=O ?
MPTP inh: inactive; GRIN3A LBD mod: inactive; Tb MetRS inh: inactive; WT yeast gro inh: 89; CHOP inh: 107; EBV gp42 block: inactive; CHOP confirm: inactive

What do the screens show for `Cc1cc(C)cc(N2C(=O)CC(Sc3nnnn3-c3ccccc3)C2=O)c1` (stereo not given)?
MPTP inh: inactive; GRIN3A LBD mod: inactive; Tb MetRS inh: inactive; WT yeast gro inh: inactive; CHOP inh: 101.7; EBV gp42 block: inactive; CHOP confirm: inactive

How did N/C(=N\c1nc(CSc2nc3ccccc3s2)cc(=O)[nH]1)Nc1ccc(F)cc1 do in these assays?
MPTP inh: inactive; GRIN3A LBD mod: inactive; Tb MetRS inh: inactive; CHOP inh: 99.5; EBV gp42 block: inactive; CHOP confirm: inactive

What do the screens show for `CCOc1ccc(C2C(C(=O)C3CC3)N3C=C(C#N)C=CC3C2(C#N)C#N)cc1` (stereo not given)?
WT yeast gro inh: inactive; CHOP inh: inactive; EBV gp42 block: inactive

Results for CC1/C(=N/O)CC(c2ccco2)NC1c1ccco1 (stereo not given) ?
MPTP inh: inactive; GRIN3A LBD mod: inactive; Tb MetRS inh: inactive; WT yeast gro inh: inactive; CHOP inh: inactive; EBV gp42 block: inactive

Results for CC(=O)NCC(=O)N(C)C(C(=O)Nc1ccc2c(c1)OCCO2)c1ccc(C)cc1 (stereo not given) ?
MPTP inh: inactive; GRIN3A LBD mod: inactive; Tb MetRS inh: inactive; WT yeast gro inh: inactive; CHOP inh: inactive; EBV gp42 block: inactive

How did Cc1cc(-c2[nH]nc3c2C(c2ccc(Cl)cc2)C(C#N)=C(N)O3)c(C)s1 (stereo not given) do in these assays?
MPTP inh: inactive; GRIN3A LBD mod: inactive; Tb MetRS inh: inactive; WT yeast gro inh: inactive; CHOP inh: 103; EBV gp42 block: inactive; CHOP confirm: 104

What do the screens show for `CC(C)(C)c1ccc(O)c(N=Cc2cc(Br)ccc2O)c1`?
MPTP inh: inactive; GRIN3A LBD mod: inactive; Tb MetRS inh: inactive; WT yeast gro inh: inactive; CHOP inh: 98; EBV gp42 block: inactive; CHOP confirm: 112

How did COc1ccc(/C=C2\CCC(C3CCCC3)C2=O)cc1 (stereo not given) do in these assays?
MPTP inh: inactive; GRIN3A LBD mod: inactive; Tb MetRS inh: inactive

Results for O=C1NC(=S)S/C1=C\C=C\c1ccc([N+](=O)[O-])o1 ?
MPTP inh: inactive; GRIN3A LBD mod: inactive; Tb MetRS inh: inactive; CHOP inh: 105; EBV gp42 block: inactive; CHOP confirm: 117

Screens as filed in PubChem.
